inhibition, Activity and solubility data for six compounds are collected here from ChEMBL document CHEMBL1156948, “Statistical molecular design of a focused salicylidene acylhydrazide library and multivariate QSAR of inhibition of type III secretion in the Gram-negative bacterium Yersinia” (Bioorg Med Chem, 2010).

For series [1], the system named is Yersinia pseudotuberculosis YPIII. Briefly: Inhibition of T3S in Yersinia pseudotuberculosis YPIII expressing yopE-luxAB at 50 uM after 3 hrs by luciferase reporter gene assay. The method in brief: (§1)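 Strain YPIII pIB102 (yopE-luxAB) grown overnight at room temperature in BHI with 5 mM EGTA and 20 mM MgCl2 (calcium depletion), adjusted to OD600 0.088–0.095. Compound added from DMSO at 1.56–200 µM final (eight concentrations). Shaken 1 h at room temperature, then 2 h at 37 °C. Decanal added and light emission read immediately. Triplicates, repeated at least three times.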
(Reporter assays use an easily measured gene product as a stand-in for the process of interest.)

For series [2] the test system is unchanged. Briefly: Inhibition of T3S in Yersinia pseudotuberculosis YPIII expressing yopE-luxAB at 3.13 uM after 3 hrs by luciferase reporter gene assay. In a few lines:
as §1

For series [3], the system named is Escherichia coli. Briefly: Antibacterial activity against Escherichia coli DH5[alpha] at 50 uM after 23 hrs by broth dilution assay. The class given is functional, organism-based. In a few lines: (§2)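 Overnight LB culture of E. coli DH5α grown at 37 °C, diluted to OD600 0.1 in LB with 2.5 mM CaCl2; compound added from DMSO stock to final 50 or 100 µM. Incubated at 37 °C with absorbance at 595 nm followed over 23 h.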
In general terms: Broth dilution looks for growth in wells or tubes with falling amounts of substance.

Series [4] concerns Yersinia pseudotuberculosis YPIII. Briefly: Inhibition of T3S in Yersinia pseudotuberculosis YPIII expressing yopE-luxAB at 1.56 uM after 3 hrs by luciferase reporter gene assay. In a few lines: as §1
The target in series [5] is Tyrosine-protein phosphatase YopH (Yersinia pseudotuberculosis serotype I (strain IP32953)) (UniProt P08538). Briefly: Inhibition of YopH in Yersinia pseudotuberculosis YPIII expressing yopE-luxAB treated 3 hrs before substrate addition measured after 15 mins by microplate reader. The method in brief:
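Same calcium-depleted YPIII pIB102 cultures and compound exposure (1 h room temperature, then 2 h 37 °C). An aliquot of the bacterial suspension was mixed with 25 mM p-nitrophenyl phosphate, 40 mM MES pH 5.0, 1.6 mM DTT. Incubated 15 min at 37 °C, quenched with 1 M NaOH, absorbance read at 405 nm. Triplicates, repeated at least three times.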

Series [6] can be described thus: Aqueous solubility at 200 uM. The class given is physicochemical. Particulars: buffer.
For series [7], the system named is Yersinia pseudotuberculosis YPIII. Briefly: Inhibition of T3S in Yersinia pseudotuberculosis YPIII expressing yopE-luxAB at 25 uM after 3 hrs by luciferase reporter gene assay. In a few lines: as §1
Series [8] concerns Escherichia coli. Briefly: Antibacterial activity against Escherichia coli DH5[alpha] at 100 uM after 23 hrs by broth dilution assay. The class given is functional, organism-based. In a few lines: as §2
For series [9], the system named is Yersinia pseudotuberculosis. Kind of series: Antibacterial activity against Yersinia pseudotuberculosis expressing pIB102 at 100 uM after 23 hrs by broth dilution assay. The class given is functional, organism-based. In a few lines:
(§3)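 Wild-type pIB102 grown overnight in LB at room temperature, diluted to OD600 = 0.1 in LB with 2.5 mM CaCl2. Compound added from DMSO stock to final 50 and 100 µM. Incubated at 37 °C with absorbance at 595 nm read over 23 h.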

The subject of series [10] is Yersinia pseudotuberculosis YPIII. Briefly: Inhibition of T3S in Yersinia pseudotuberculosis YPIII expressing yopE-luxAB at 12.5 uM after 3 hrs by luciferase reporter gene assay. In a few lines:
as §1

The test system of series [11] is Yersinia pseudotuberculosis. Briefly: Antibacterial activity against Yersinia pseudotuberculosis expressing pIB102 at 50 uM after 23 hrs by broth dilution assay. The class given is functional, organism-based. In a few lines:
as §3

Series [12] has as its system Yersinia pseudotuberculosis YPIII. Briefly: Inhibition of T3S in Yersinia pseudotuberculosis YPIII expressing yopE-luxAB at 6.25 uM after 3 hrs by luciferase reporter gene assay. In a few lines:
as §1

Series [13] has the same test system. Briefly: Inhibition of T3S in Yersinia pseudotuberculosis YPIII expressing yopE-luxAB at 100 uM after 3 hrs by luciferase reporter gene assay. In a few lines:
as §1

Series [14] has the same test system. Briefly: Inhibition of T3S in Yersinia pseudotuberculosis YPIII expressing yopE-luxAB at 200 uM after 3 hrs by luciferase reporter gene assay. In a few lines: as §1
In the next series the test system is J774. Briefly: Cytotoxicity against mouse J774 cells at 25 to 100 uM after 14 hrs using calcein AM staining by fluorescence microscopy. The class given is cell-based. Particulars: j774, 14 h. In a few lines: (§4)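 J774A macrophages (4×10⁴/well, DMEM with 10% FCS, gentamicin 3 µg/mL, 24 h at 37 °C, 5% CO2) washed with PBS, then given fresh DMEM with compound plus bacteria (OD600 0.002), final 25, 50, 100 µM, DMSO below 0.5%. ETEC grown overnight in LB at 37 °C, diluted and grown 3 h. 14 h at 37 °C, 5% CO2; CalceinAM 40 min, fluorescence 485/535 nm, confirmed by microscopy; uninfected cells = 100% viability; gentamicin 5 µg/mL rescue control.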

Series [15] deals with Escherichia coli. Kind of series: Antibacterial activity against Enterotoxigenic Escherichia coli infected in mouse J774 cells assessed as inhibition of bacteria-induced cell death at 25 to 100 uM after 14 hrs using calcein AM staining by fluorescence microscopy. The class given is functional, organism-based. In a few lines: as §4
Series [16] has as its system Yersinia pseudotuberculosis. Briefly: Antibacterial activity against Yersinia pseudotuberculosis expressing pIB102 infected in mouse J774 cells assessed as inhibition of bacteria-induced cell death at 50 uM after 14 hrs using calcein AM staining by fluorescence microscopy. The class given is functional, organism-based. In a few lines: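 J774A macrophages (4 × 10^4 cells/well) grown 24 h in DMEM/10% FCS/gentamicin. Wild-type pIB102 grown in LB plus kanamycin overnight at room temperature, diluted 1/10 in DMEM, shaken 1 h at room temperature then 2 h at 37 °C. Added at OD600 = 0.002 with compound (25, 50, 100 µM final; DMSO <0.5%). Incubated 14 h, 37 °C, 5% CO2. CalceinAM 40 min, fluorescence 485/535 nm; uninfected cells = 100% viability.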

SMILES strings stand for the structures. Activity calls are given as the source filed them.

Chain of Tyrosine-protein phosphatase YopH (Yersinia pseudotuberculosis serotype I (strain IP32953)) (P08538 whole entry): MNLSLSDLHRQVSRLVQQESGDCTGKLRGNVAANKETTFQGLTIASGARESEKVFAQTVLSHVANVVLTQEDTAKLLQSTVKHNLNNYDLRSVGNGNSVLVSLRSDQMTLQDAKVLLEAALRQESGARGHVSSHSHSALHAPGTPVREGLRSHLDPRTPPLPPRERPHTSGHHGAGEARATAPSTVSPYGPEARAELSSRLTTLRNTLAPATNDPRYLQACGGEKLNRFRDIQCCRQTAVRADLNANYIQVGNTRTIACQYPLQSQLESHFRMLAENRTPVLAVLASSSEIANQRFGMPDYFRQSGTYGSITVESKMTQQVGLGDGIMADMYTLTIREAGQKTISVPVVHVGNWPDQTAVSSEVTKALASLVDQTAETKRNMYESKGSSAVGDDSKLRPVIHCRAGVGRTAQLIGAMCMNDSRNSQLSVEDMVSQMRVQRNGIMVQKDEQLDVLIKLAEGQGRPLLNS

Consider `O=C(N/N=C/c1cc(I)cc(I)c1O)c1cc(Cl)cc(Cl)c1`, for which the inhibition came to 26% in [1]; 12% in [2]; 0% in series [4]; 23% in [7]; 17% in [10]; 15% in series [12]. In addition, in series [13], the inhibition was 21%. Further, the result (in the series on Escherichia coli [3]; with Escherichia coli [8]; in series [9]; in series [11]) was inactive. Further, the inhibition entry in series [5] is “inactive”. Besides, the solubility entry in [6] is listed as “Insoluble”.
On to `O=C(COc1ccc([N+](=O)[O-])cc1)N/N=C/c1cccc(F)c1O`, for which the inhibition in [1] was 84%; in series [2] it was -5%; in [14], 97%; in [7], 25%; in series [10], 4%; in [12] it was 6%. For the same compound, in series [13], the inhibition was 95%. Also, the result (in the series with Escherichia coli [3]; in the series on Escherichia coli [8]; in series [9]; in series [11]) was inactive. Moreover, the inhibition entry in series [5] and in [16] was “Active” throughout. Also, the Activity entry in the series with J774 is reported as “Non-toxic”. In addition, in the series with Escherichia coli [15], the inhibition entry is “inactive”.
`CC(C)(C)c1cc(/C=N/NC(=O)c2cccc(C(F)(F)F)c2)c(O)c(C(C)(C)C)c1`: the inhibition was 9% in series [1]; -10% in series [2]; 2% in series [14]; 6% in [7]; 7% in series [10]; 3% in series [12]. Further, the inhibition in series [13] worked out at 11%. The result (in the series with Escherichia coli [3]; in the series with Escherichia coli [8]; in [9]; in series [11]) was inactive. Further, in the series on J774, the Activity entry is given as “Non-toxic”. Moreover, the inhibition result (in the series with Escherichia coli [15]; in [16]) was “inactive” in each case.
As for `COc1ccc(Br)c(/C=N/NC(=O)c2snnc2C)c1O`, the inhibition in [1] is 60%; in series [2] it was 14%; in series [4], -5%; in series [7], 34%; in series [10], 21%; in series [12] it was 19%. Also, the inhibition in series [13] came to 71%. The outcome (with Escherichia coli [3]; in the series on Escherichia coli [8]; in [9]; in [11]) was inactive. Further, in series [6], the solubility entry is listed as “Insoluble”.
As for `COc1cccc(C(=O)N/N=C/c2cccc(F)c2O)c1`, the inhibition was 45% in series [1]; 7% in series [2]; 74% in [14]; -2% in [4]; 17% in series [7]; 11% in series [10]. Moreover, the inhibition in series [12] worked out at 9%; in [13], 58%. Further, the result (in the series with Escherichia coli [3]; in the series on Escherichia coli [8]; in series [9]; in series [11]) was inactive. The Activity result with J774 was “Non-toxic”. In the series on Escherichia coli [15], the inhibition result is “inactive”. For the same compound, in series [16], the inhibition entry was “Active”.
As for `O=C(CCc1ccc(F)cc1)N/N=C/c1cc(F)cc(Cl)c1O`, the inhibition was 63% in series [1]; 2% in [2]; 94% in series [14]; -6% in series [4]; 15% in series [7]; 10% in [10]. Moreover, the inhibition in series [12] is -1%; in [13], 90%. In addition, the result (with Escherichia coli [3]; in the series on Escherichia coli [8]; in series [9]; in series [11]) was inactive. Also, in the series with J774, the Activity entry is “Non-toxic”. Besides, the inhibition result (with Escherichia coli [15]; in [16]) was “inactive” throughout.

One may read the inhibition as the drop in the measured response relative to a control, in per cent.
